According to ChEMBL document CHEMBL3864121, “Development of ebsulfur analogues as potent antibacterials against methicillin-resistant Staphylococcus aureus” (Bioorg Med Chem, 2016):
≈ marks a conversion by molar mass, not a printed value.

What was measured:
Type in all cases: functional
[1] = test system: Staphylococcus aureus; test: Antibacterial activity against methicillin-sensitive Staphylococcus aureus ATCC 6538 measured after overnight incubation by broth double-dilution method
In short: (§1)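 MIC by broth double-dilution in liquid Mueller-Hinton medium. Values are reported in µg/mL.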

[2] = test system: Staphylococcus aureus; test: Antibacterial activity against methicillin-sensitive Staphylococcus aureus ATCC 25923 measured after overnight incubation by broth double-dilution method; in short: as §1
[3] = test system: Staphylococcus aureus; test: Antibacterial activity against methicillin-sensitive Staphylococcus aureus ATCC 29213 measured after overnight incubation by broth double-dilution method; in short: as §1
[4] = test system: Staphylococcus aureus; test: Antibacterial activity against methicillin-resistant Staphylococcus aureus ATCC 33591 measured after overnight incubation by broth double-dilution method; in short: as §1
[5] = test system: Staphylococcus aureus; test: Antibacterial activity against methicillin-resistant Staphylococcus aureus 1 measured after overnight incubation by broth double-dilution method; in short: as §1
[6] = test system: Staphylococcus aureus; test: Antibacterial activity against methicillin-resistant Staphylococcus aureus 2 measured after overnight incubation by broth double-dilution method; in short: as §1
[7] = test system: Staphylococcus aureus; test: Antibacterial activity against methicillin-resistant Staphylococcus aureus BRS3 measured after overnight incubation by broth double-dilution method; in short: as §1
[8] = test system: Staphylococcus aureus; test: Antibacterial activity against methicillin-resistant Staphylococcus aureus C1 measured after overnight incubation by broth double-dilution method; in short: as §1
[9] = test system: Staphylococcus aureus; test: Antibacterial activity against methicillin-resistant Staphylococcus aureus C2 measured after overnight incubation by broth double-dilution method; in short: as §1
[10] = test system: Staphylococcus aureus; test: Antibacterial activity against methicillin-resistant Staphylococcus aureus C7 measured after overnight incubation by broth double-dilution method; in short: as §1
[11] = test system: Staphylococcus aureus; test: Antibacterial activity against methicillin-resistant Staphylococcus aureus C14 measured after overnight incubation by broth double-dilution method; in short: as §1
[12] = test system: Staphylococcus aureus; test: Antibacterial activity against methicillin-resistant Staphylococcus aureus C16 measured after overnight incubation by broth double-dilution method; in short: as §1
[13] = test system: Staphylococcus aureus; test: Antibacterial activity against methicillin-resistant Staphylococcus aureus C19 measured after overnight incubation by broth double-dilution method; in short: as §1
[14] = test system: Staphylococcus aureus; test: Antibacterial activity against methicillin-resistant Staphylococcus aureus G1 measured after overnight incubation by broth double-dilution method; in short: as §1
[15] = test system: Staphylococcus aureus; test: Antibacterial activity against methicillin-resistant Staphylococcus aureus G6 measured after overnight incubation by broth double-dilution method; in short: as §1
[16] = test system: Staphylococcus aureus; test: Antibacterial activity against methicillin-resistant Staphylococcus aureus G12 measured after overnight incubation by broth double-dilution method; in short: as §1
[17] = test system: Staphylococcus aureus; test: Antibacterial activity against methicillin-resistant Staphylococcus aureus G14 measured after overnight incubation by broth double-dilution method; in short: as §1
[18] = test system: Staphylococcus aureus; test: Antibacterial activity against methicillin-resistant Staphylococcus aureus NRS4 measured after overnight incubation by broth double-dilution method; in short: as §1
[19] = test system: Staphylococcus aureus; test: Antibacterial activity against methicillin-resistant Staphylococcus aureus NRS51 measured after overnight incubation by broth double-dilution method; in short: as §1
[20] = test system: Staphylococcus aureus; test: Antibacterial activity against methicillin-resistant Staphylococcus aureus NRS77 measured after overnight incubation by broth double-dilution method; in short: as §1
[21] = test system: Staphylococcus aureus; test: Antibacterial activity against methicillin-resistant Staphylococcus aureus S14 measured after overnight incubation by broth double-dilution method; in short: as §1
[22] = test system: Staphylococcus aureus; test: Antibacterial activity against methicillin-resistant Staphylococcus aureus S17 measured after overnight incubation by broth double-dilution method; in short: as §1
[23] = test system: Staphylococcus aureus; test: Antibacterial activity against methicillin-resistant Staphylococcus aureus S22 measured after overnight incubation by broth double-dilution method; in short: as §1
[24] = test system: Staphylococcus aureus; test: Antibacterial activity against methicillin-resistant Staphylococcus aureus S24 measured after overnight incubation by broth double-dilution method; in short: as §1
[25] = test system: Staphylococcus aureus; test: Antibacterial activity against methicillin-resistant Staphylococcus aureus USA100 measured after overnight incubation by broth double-dilution method; in short: as §1
[26] = test system: Staphylococcus aureus; test: Antibacterial activity against methicillin-resistant Staphylococcus aureus USA200 measured after overnight incubation by broth double-dilution method; in short: as §1
[27] = test system: Staphylococcus aureus; test: Antibacterial activity against methicillin-resistant Staphylococcus aureus USA300 measured after overnight incubation by broth double-dilution method; in short: as §1
[28] = test system: Staphylococcus aureus; test: Antibacterial activity against methicillin-resistant Staphylococcus aureus USA600 measured after overnight incubation by broth double-dilution method; in short: as §1
[29] = test system: Staphylococcus epidermidis; test: Antibacterial activity against Staphylococcus epidermidis ATCC 35984 measured after overnight incubation by broth double-dilution method; conditions: RP62A
In short: (§2)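 MIC by broth double-dilution in Mueller-Hinton medium. Re-testing at the time-kill inoculum used 1×10^6 CFU/mL.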

[30] = test system: Enterococcus faecalis; test: Antibacterial activity against Enterococcus faecalis ATCC 29212 measured after overnight incubation by broth double-dilution method; in short: as §2
[31] = test system: Enterococcus faecalis; test: Antibacterial activity against Enterococcus faecalis ATCC 49533 measured after overnight incubation by broth double-dilution method; in short: as §2
[32] = test system: Enterococcus faecium; test: Antibacterial activity against Enterococcus faecium BM4105-RF measured after overnight incubation by broth double-dilution method; in short: as §1
[33] = test system: Enterococcus; test: Antibacterial activity against Vancomycin-resistant Enterococcus measured after overnight incubation by broth double-dilution method; in short: as §1
[34] = test system: Listeria monocytogenes; test: Antibacterial activity against Listeria monocytogenes ATCC 19115 measured after overnight incubation by broth double-dilution method; in short: as §2
[35] = test system: Mycolicibacterium smegmatis; test: Antibacterial activity against Mycobacterium smegmatis MC2-155 measured after overnight incubation by broth double-dilution method; conditions: str. MC2 155; in short: as §1

Structure (SMILES) | MIC [1] [µg/mL] | MIC [2] [µg/mL] | MIC [3] [µg/mL] | MIC [4] [µg/mL] | MIC [5] [µg/mL] | MIC [6] [µg/mL] | MIC [7] [µg/mL] | MIC [8] [µg/mL] | MIC [9] [µg/mL] | MIC [10] [µg/mL] | MIC [11] [µg/mL] | MIC [12] [µg/mL] | MIC [13] [µg/mL] | MIC [14] [µg/mL] | MIC [15] [µg/mL] | MIC [16] [µg/mL] | MIC [17] [µg/mL] | MIC [18] [µg/mL] | MIC [19] [µg/mL] | MIC [20] [µg/mL] | other results
O=c1c2ccccc2sn1-c1ccc(Cl)cc1 | 3.9 (≈ 14.9 µM) | 2 (≈ 7.64 µM) | 2 (≈ 7.64 µM) | 1 (≈ 3.82 µM) | 1 (≈ 3.82 µM) | 1 (≈ 3.82 µM) | 3.9 (≈ 14.9 µM) | 2 (≈ 7.64 µM) | 1 (≈ 3.82 µM) | 1 (≈ 3.82 µM) | 3.9 (≈ 14.9 µM) | 3.9 (≈ 14.9 µM) | 1 (≈ 3.82 µM) | 2 (≈ 7.64 µM) | 2 (≈ 7.64 µM) | 2 (≈ 7.64 µM) | 1 (≈ 3.82 µM) | 3.9 (≈ 14.9 µM) | 3.9 (≈ 14.9 µM) | 3.9 (≈ 14.9 µM) | MIC [21]: ≤ 0.25 µg/mL; MIC [22]: 1 µg/mL (≈ 3.82 µM); MIC [23]: 2 µg/mL (≈ 7.64 µM); MIC [24]: 1 µg/mL (≈ 3.82 µM); MIC [25]: 2 µg/mL (≈ 7.64 µM); MIC [26]: 2 µg/mL (≈ 7.64 µM); MIC [27]: 3.9 µg/mL (≈ 14.9 µM); MIC [28]: 2 µg/mL (≈ 7.64 µM); MIC [29]: 1 µg/mL (≈ 3.82 µM); MIC [30]: 62.5 µg/mL (≈ 239 µM); MIC [31]: > 125 µg/mL; MIC [32]: 31.3 µg/mL (≈ 120 µM); MIC [33]: 0.5 µg/mL (≈ 1.91 µM); MIC [34]: 1 µg/mL (≈ 3.82 µM); MIC [35]: 3.9 µg/mL (≈ 14.9 µM)
CC(C)Cn1sc2ccccc2c1=O | 7.8 (≈ 37.6 µM) | 125 (≈ 603 µM) | 15.6 (≈ 75.3 µM) | > 125 | 7.8 (≈ 37.6 µM) | 15.6 (≈ 75.3 µM) | 7.8 (≈ 37.6 µM) | 7.8 (≈ 37.6 µM) | 7.8 (≈ 37.6 µM) | 7.8 (≈ 37.6 µM) | 7.8 (≈ 37.6 µM) | 7.8 (≈ 37.6 µM) | 7.8 (≈ 37.6 µM) | 3.9 (≈ 18.8 µM) | 7.8 (≈ 37.6 µM) | 7.8 (≈ 37.6 µM) | 7.8 (≈ 37.6 µM) | 7.8 (≈ 37.6 µM) | 7.8 (≈ 37.6 µM) | 7.8 (≈ 37.6 µM) | MIC [21]: 2 µg/mL (≈ 9.65 µM); MIC [22]: 7.8 µg/mL (≈ 37.6 µM); MIC [23]: 7.8 µg/mL (≈ 37.6 µM); MIC [24]: 7.8 µg/mL (≈ 37.6 µM); MIC [25]: 7.8 µg/mL (≈ 37.6 µM); MIC [26]: 7.8 µg/mL (≈ 37.6 µM); MIC [27]: 7.8 µg/mL (≈ 37.6 µM); MIC [28]: 7.8 µg/mL (≈ 37.6 µM); MIC [29]: 7.8 µg/mL (≈ 37.6 µM); MIC [30]: 7.8 µg/mL (≈ 37.6 µM); MIC [31]: 15.6 µg/mL (≈ 75.3 µM); MIC [32]: 7.8 µg/mL (≈ 37.6 µM); MIC [33]: 3.9 µg/mL (≈ 18.8 µM); MIC [34]: > 125 µg/mL; MIC [35]: 3.9 µg/mL (≈ 18.8 µM)
